Here are results for nine compounds from ChEMBL document CHEMBL4428114, “An LP1 analogue, selective MOR agonist with a peculiar pharmacological profile, used to scrutiny the ligand binding domain” (Bioorg Med Chem, 2016).

Molecules are shown by their SMILES. Activity calls are given as the source filed them.

In assay [1] the target is Delta-type opioid receptor (Homo sapiens, UniProt P41143). In words: Displacement of [3H]DPDPE from human DOR expressed in CHO cells. It is filed as cell-based.
Assay [2] deals with T1, Mu-type opioid receptor (Homo sapiens, UniProt P35372). In words: Displacement of [3H]DAMGO from MOR in HEK293 cells. It is filed as cell-based.
T1 sequence (P35372 whole entry): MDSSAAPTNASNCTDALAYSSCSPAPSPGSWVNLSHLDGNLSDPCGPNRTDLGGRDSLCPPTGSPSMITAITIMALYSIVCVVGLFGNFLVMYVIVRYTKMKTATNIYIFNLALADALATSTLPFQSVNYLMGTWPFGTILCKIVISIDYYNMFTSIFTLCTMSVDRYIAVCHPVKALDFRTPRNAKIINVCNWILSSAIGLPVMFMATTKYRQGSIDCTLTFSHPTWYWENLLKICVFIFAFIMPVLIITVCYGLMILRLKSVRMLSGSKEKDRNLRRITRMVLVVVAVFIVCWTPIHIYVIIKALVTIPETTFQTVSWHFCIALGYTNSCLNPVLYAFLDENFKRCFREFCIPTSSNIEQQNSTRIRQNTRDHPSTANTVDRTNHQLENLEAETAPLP
Assay [3] is filed under the species Homo sapiens. Kind of assay: Selectivity ratio of Ki for displacement of [3H]DPDPE from human DOR expressed in CHO cells to Ki for displacement of [3H]DAMGO from MOR in HEK293 cells. It is filed as cell-based. For orientation: Displacement assays read how much labelled ligand stays bound in the presence of the test substance.
Assay [4] is described as follows: Selectivity ratio of Ki for displacement of [3H]U69593 from rat KOR expressed in CHO cells to Ki for displacement of [3H]DAMGO from MOR in HEK293 cells. It is filed as cell-based.
Assay [5] has as its target Kappa-type opioid receptor (Rattus norvegicus, UniProt P34975). Kind of assay: Displacement of [3H]U69593 from rat KOR expressed in CHO cells. It is filed as cell-based.
The target in assay [6] is Mu-type opioid receptor (Cavia porcellus) (UniProt P97266). Kind of assay: Agonist activity at MOR in Dunkin-Hartley guinea pig ileum assessed as inhibition of electrically-evoked contractions. It is filed as tissue-based. An outline of the steps:
(§1)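 Guinea-pig ileum strips held under a 2 g load and equilibrated for 60 min. Contractions were evoked by transmural single pulses (0.1 Hz, 0.3 ms, 200 mA), followed by a further 60–90 min equilibration with repeated Krebs changes. Compound was added cumulatively, at least 5 min per step. Inhibition was expressed as percentage change from baseline, with EC50 from non-linear curve fitting (n = 6–8).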

The target of assay [7] is T1, Mu-type opioid receptor. Kind of assay: Displacement of [3H]Diprenorphine from human MOR expressed in HEK293 cell membranes by liquid scintillation counting.
For assay [8], the target named is Kappa-type opioid receptor (Homo sapiens, UniProt P41145). Kind of assay: Displacement of [3H]Diprenorphine from human KOR expressed in HEK293 cell membranes by liquid scintillation counting.
Chain of Kappa-type opioid receptor (Homo sapiens, UniProt P41145) (P41145 whole entry): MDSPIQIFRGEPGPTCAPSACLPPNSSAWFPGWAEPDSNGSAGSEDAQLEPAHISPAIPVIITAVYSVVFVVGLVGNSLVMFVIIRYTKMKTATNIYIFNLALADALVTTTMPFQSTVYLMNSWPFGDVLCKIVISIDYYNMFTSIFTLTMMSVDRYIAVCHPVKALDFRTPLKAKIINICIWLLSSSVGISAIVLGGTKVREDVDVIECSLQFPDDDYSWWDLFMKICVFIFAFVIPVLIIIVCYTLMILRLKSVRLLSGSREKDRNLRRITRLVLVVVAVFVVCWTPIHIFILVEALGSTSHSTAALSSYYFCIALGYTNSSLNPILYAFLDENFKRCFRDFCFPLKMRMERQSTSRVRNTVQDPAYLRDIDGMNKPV
The species named for assay [9] is Homo sapiens. Kind of assay: Selectivity ratio of Ki for displacement of [3H]Diprenorphine from human KOR expressed in HEK293 cell membranes to Ki for displacement of [3H]Diprenorphine from human MOR expressed in HEK293 cell membranes.
Assay [10] addresses Mu-type opioid receptor (Cavia porcellus) (UniProt P97266). In words: Agonist activity at MOR in Dunkin-Hartley guinea pig ileum assessed as inhibition of electrically-evoked contractions in presence of opioid receptor antagonist naloxone. It is filed as tissue-based. An outline of the steps:
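Cumulative concentration–response curves were run on electrically stimulated guinea-pig ileum strips (2 g load; 0.1 Hz, 0.3 ms, 200 mA) with a single naloxone concentration of 10^-6 M. […]. Contractions were scored as percentage change from baseline.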

Assay [11] concerns Mus musculus. Kind of assay: Antinociceptive activity in CB1 mouse assessed as increase in tail flick latency at 5 mg/kg, ip up to 90 mins. It is filed as functional, organism-based.
Assay [12] concerns the target Mu-type opioid receptor (Cavia porcellus) (UniProt P97266). Kind of assay: Agonist activity at MOR in Dunkin-Hartley guinea pig ileum assessed as inhibition of electrically-evoked contractions in presence of mu-opioid receptor antagonist naloxonazine. It is filed as tissue-based. An outline of the steps: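 Electrically stimulated guinea-pig ileum strips (2 g load; single pulses 0.1 Hz, 0.3 ms, 200 mA) were tested with naloxonazine present at 10^-6 M. Agonist was added cumulatively, at least 5 min apart, after 60–90 min equilibration in Krebs. Response was taken as percentage inhibition from baseline, with EC50 by non-linear fitting (n = 6–8).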

The test system of assay [13] is Mus musculus. Kind of assay: Antinociceptive activity in ip dosed CB1 mouse assessed as increase in tail flick latency after 30 mins. It is filed as functional, organism-based.
The target in assay [14] is Mu-type opioid receptor (Cavia porcellus) (UniProt P97266). In words: Agonist activity at MOR in Dunkin-Hartley guinea pig ileum assessed as inhibition of electrically-evoked contractions in presence of mu-opioid receptor agonist DAMGO. It is filed as tissue-based. An outline of the steps: as §1
Chain of Mu-type opioid receptor (Cavia porcellus) (P97266 whole entry): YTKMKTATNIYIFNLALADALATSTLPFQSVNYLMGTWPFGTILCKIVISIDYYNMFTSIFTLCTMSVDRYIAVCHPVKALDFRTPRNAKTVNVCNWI
Assay [15] relates to Mus musculus. In words: Antinociceptive activity in CB1 mouse assessed as increase in tail flick latency at 5 mg/kg, ip administered 45 mins post naloxone challenge measured up to 90 mins in presence of naloxone. It is filed as functional, organism-based. An outline of the steps: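 Naloxone was given at 3 mg/kg ip, 45 min before 5 mg/kg ip test compound, in male Swiss CB1 mice (25–30 g). Infrared tail-flick latency (lower third of tail, 10 s cutoff, baseline mean of three readings) was measured at 30, 60 and 90 min post-injection (n = 8).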
(In general: In hot-plate and tail-flick tests a longer latency is read as antinociception.)

In assay [16] the target is Mu-type opioid receptor (Cavia porcellus) (UniProt P97266). In words: Agonist activity at MOR in Dunkin-Hartley guinea pig ileum assessed as inhibition of electrically-evoked contractions in presence of kappa-opioid receptor antagonist norBNI. It is filed as tissue-based. An outline of the steps: as §1
Assay [17] concerns Mus musculus. In words: Antinociceptive activity in CB1 mouse assessed as increase in tail flick latency at 5 mg/kg, ip after 60 mins. It is filed as functional, organism-based.

Chain of Kappa-type opioid receptor (Rattus norvegicus, UniProt P34975) (P34975 whole entry): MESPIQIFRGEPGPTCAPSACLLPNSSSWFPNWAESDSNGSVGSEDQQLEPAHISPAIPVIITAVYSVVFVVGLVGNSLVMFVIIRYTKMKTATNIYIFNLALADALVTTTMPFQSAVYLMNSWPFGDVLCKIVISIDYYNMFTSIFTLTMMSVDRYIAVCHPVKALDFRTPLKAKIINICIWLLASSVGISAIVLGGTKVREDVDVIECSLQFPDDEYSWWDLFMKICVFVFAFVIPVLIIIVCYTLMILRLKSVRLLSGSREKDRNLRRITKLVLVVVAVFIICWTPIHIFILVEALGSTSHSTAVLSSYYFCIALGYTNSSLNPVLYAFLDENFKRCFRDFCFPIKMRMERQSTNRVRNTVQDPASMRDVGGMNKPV
Chain of Delta-type opioid receptor (P41143 whole entry): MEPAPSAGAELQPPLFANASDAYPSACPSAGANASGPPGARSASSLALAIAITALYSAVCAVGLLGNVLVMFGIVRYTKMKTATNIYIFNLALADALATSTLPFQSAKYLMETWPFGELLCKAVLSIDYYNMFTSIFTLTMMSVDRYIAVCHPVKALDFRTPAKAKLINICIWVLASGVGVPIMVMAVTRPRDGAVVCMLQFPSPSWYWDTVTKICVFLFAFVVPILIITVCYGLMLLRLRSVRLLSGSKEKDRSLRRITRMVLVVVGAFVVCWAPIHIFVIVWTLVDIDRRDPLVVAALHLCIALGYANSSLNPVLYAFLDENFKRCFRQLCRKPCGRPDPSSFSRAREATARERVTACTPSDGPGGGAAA

A word on the Ki: it is the dissociation constant of the complex between target and ligand, obtained from inhibition or displacement. The low end stands for a stronger hold on the target, the high end for a looser hold on the target. With `C[C@H]1[C@H]2Cc3ccc(O)cc3[C@]1(C)CCN2CCC(=O)N1CCc2ccccc2[C@@H]1c1ccccc1`, the Ki in assay [1] turned out to be 2900 nM; at Mu-type opioid receptor [2], 380 nM; in [5], 900 nM. Moreover, the Ratio Ki in the assay filed under Homo sapiens [3] is 35; in assay [4] it was 12.5.

Consider `C[C@H]1[C@H]2Cc3ccc(O)cc3[C@]1(C)CCN2CCC(=O)N(C)C(c1ccccc1)c1ccccc1`, for which the figures for the Ki (in [1]; on Mu-type opioid receptor [2]; in assay [5]) were 1400 nM, 160 nM and 370 nM, respectively. In assay [6], the pD2 came out at 5.7. Besides, the figures for the Ratio Ki (in the assay filed under Homo sapiens [3]; in assay [4]) were 8.75 and 2.31, respectively.

For the compound `COc1ccsc1CNCC[C@@]1(c2ccccn2)CCC2(CCCC2)OC1`, the inhibition constant (Ki) at Mu-type opioid receptor [7] was 6 nM; in [8], below 10000 nM. Moreover, the Ratio Ki in the assay listed under Homo sapiens [9] is 1670.

With `C[C@H]1[C@H]2Cc3ccc(O)cc3[C@]1(C)CCN2CCC(=O)NC(c1ccccc1)c1ccccc1`, the Ki in assay [1] stood at 2900 nM; on Mu-type opioid receptor [2], 84 nM; in assay [5] it was 680 nM. Besides, the Ratio Ki came to 34.5 in the assay listed under Homo sapiens [3] and 8.09 in assay [4]. The pD2 in assay [10] was 4.1.

`C[C@H]1[C@H]2Cc3ccc(O)cc3[C@]1(C)CCN2CCC(=O)N1CCc2ccccc2[C@H]1c1ccccc1`: the Ki in [1] is 7900 nM; on Mu-type opioid receptor [2], 470 nM; in assay [5], 1900 nM. Also, the Ratio Ki was 16.8 in the assay filed under Homo sapiens [3] and 4.04 in [4].

Take `C[C@H]1[C@H]2Cc3ccc(O)cc3[C@]1(C)CCN2CCC(=O)NCC(c1ccccc1)c1ccccc1`: the values for the inhibition constant (Ki) (in assay [1]; on Mu-type opioid receptor [2]; in [5]) were 440 nM, 0.5 nM and 190 nM, respectively. Besides, the result in the assay on Mus musculus [11] was Active. The Activity entry (in assay [6]; in the assay on Mus musculus [13]) was “Dose-dependent effect” throughout. For the same compound, the pD2 amounted to 6.8 in [6]; 6.5 in [12]; 6.4 in assay [10]; 7 in assay [14]; 6.9 in [16]. Besides, the results for the Ratio Ki (in the assay filed under Homo sapiens [3]; in assay [4]) were 880 and 380, respectively. In the assay with Mus musculus [15], the outcome was inactive.

As for `C[C@H]1[C@H]2Cc3ccc(O)cc3[C@]1(C)CCN2CCC(=O)Nc1ccccc1`, the Ratio Ki came out at 33.8 in the assay listed under Homo sapiens [3] and 132 in assay [4]. Also, the affinity in assay [5], expressed as Ki, was 110 nM.

As to `C[C@H]1[C@H]2Cc3ccc(O)cc3[C@]1(C)CCN2CCC(=O)N1CCc2ccccc2C1c1ccccc1` (mixture of isomers), the affinity at Mu-type opioid receptor [2] corresponds to a Ki of 96 nM.

As to `CN1CC[C@]23c4c5ccc(O)c4O[C@H]2[C@@H](O)C=C[C@H]3[C@H]1C5`, the result in the assay with Mus musculus [11] and with Mus musculus [17] was Active.
